In article PMC9050161 (RSC Advances, 2020):

Experiments:
MRP4 = MRP4 (Homo sapiens, UniProt O15439); assay: M2 excretion in HeLa1A9 cells after shRNA knock-down of MRP4; assay type: cell-based; conditions: MRP4 silencing
In short: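 shRNA plasmid against BCRP, MRP1, MRP3 or MRP4 transfected into UGT1A9-expressing HeLa cells, then exposed to 5 μM test compound in HBSS. Medium sampled at 30–120 min with replacement; cells collected at 120 min. UHPLC gave extracellular and intracellular glucuronide, excretion rate, efflux clearance (excretion rate/intracellular concentration) and fraction metabolized (fmet), each compared with control. Triplicate.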

CYP1A1 = CYP1A1 (Homo sapiens, UniProt P04798); assay: Inhibition of CYP1A1; assay type: biochemical
Sequence of CYP1A1 (P04798 whole entry): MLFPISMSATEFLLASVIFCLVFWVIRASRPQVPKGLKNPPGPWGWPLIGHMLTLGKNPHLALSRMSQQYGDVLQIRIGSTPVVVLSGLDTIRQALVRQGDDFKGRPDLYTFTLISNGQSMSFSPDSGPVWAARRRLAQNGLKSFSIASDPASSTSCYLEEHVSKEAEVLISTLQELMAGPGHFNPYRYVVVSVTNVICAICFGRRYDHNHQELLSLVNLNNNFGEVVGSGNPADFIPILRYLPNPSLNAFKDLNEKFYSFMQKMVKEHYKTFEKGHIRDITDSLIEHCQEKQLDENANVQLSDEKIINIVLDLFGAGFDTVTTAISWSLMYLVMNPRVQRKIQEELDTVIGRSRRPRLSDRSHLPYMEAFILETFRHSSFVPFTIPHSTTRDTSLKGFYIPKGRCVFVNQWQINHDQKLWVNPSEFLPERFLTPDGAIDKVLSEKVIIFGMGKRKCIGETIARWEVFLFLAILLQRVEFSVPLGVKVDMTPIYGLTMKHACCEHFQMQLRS
In short: (§1)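 Recombinant human CYPs at 0.05 mg mL−1 protein, each with its probe substrate near Km: ethoxyresorufin 1 μM (CYP1A1), phenacetin 100 μM (CYP1A2), nifedipine 40 μM (CYP3A4, 3A5). Incubated at 37 °C without (control) or with test compound at 1, 10 and 100 μM. Supernatant analysed by UHPLC-TQD-MS; activity relative to control; triplicate.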

CYP1A2 = target: T1, CYP1A2 (Homo sapiens, UniProt P05177); assay: Inhibition of CYP1A2; assay type: biochemical
T1 sequence (P05177 1-516): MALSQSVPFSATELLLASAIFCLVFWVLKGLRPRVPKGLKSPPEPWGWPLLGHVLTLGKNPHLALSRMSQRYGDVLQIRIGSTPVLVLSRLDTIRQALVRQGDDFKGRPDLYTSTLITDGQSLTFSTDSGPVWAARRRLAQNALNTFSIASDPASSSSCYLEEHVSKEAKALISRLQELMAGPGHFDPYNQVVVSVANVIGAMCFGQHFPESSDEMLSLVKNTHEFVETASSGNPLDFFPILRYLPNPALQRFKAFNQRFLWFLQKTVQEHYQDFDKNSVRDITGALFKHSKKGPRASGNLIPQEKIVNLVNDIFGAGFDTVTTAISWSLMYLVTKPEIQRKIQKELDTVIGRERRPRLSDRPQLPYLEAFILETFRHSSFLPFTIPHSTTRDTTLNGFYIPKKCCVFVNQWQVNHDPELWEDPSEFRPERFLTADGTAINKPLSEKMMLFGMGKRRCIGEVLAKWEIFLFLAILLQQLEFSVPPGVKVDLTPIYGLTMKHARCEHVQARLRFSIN
In short: as §1

CYP2A6 = CYP2A6 (Homo sapiens, UniProt P11509); assay: Inhibition of CYP2A6; assay type: biochemical; conditions: PI-103 1, 10 and 100 μM
Sequence of CYP2A6 (P11509 whole entry): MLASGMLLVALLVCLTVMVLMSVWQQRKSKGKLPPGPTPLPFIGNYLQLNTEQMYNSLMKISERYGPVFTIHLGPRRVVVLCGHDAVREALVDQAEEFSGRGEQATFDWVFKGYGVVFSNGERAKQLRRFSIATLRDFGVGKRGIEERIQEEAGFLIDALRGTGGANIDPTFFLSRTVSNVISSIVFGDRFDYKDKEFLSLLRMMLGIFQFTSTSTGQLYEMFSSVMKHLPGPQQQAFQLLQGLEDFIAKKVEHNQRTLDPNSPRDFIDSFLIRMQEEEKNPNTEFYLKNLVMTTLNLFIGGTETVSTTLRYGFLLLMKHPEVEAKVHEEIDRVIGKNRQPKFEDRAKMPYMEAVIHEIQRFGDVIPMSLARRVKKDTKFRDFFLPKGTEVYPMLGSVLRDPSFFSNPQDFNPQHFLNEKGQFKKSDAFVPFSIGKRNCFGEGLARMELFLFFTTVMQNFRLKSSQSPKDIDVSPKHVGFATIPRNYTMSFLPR
In short: (§2)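 Recombinant human CYPs at 0.1 mg mL−1 protein, each with its probe substrate near Km: coumarin 100 μM (2A6), bupropion 100 μM (2B6), paclitaxel 60 μM (2C8), tolbutamide 200 μM (2C9), mephenytoin 100 μM (2C19), chlorzoxazone 200 μM (2E1). Incubated at 37 °C with or without test compound at 1, 10 or 100 μM. UHPLC-TQD-MS read-out; triplicate.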

CYP2C8 = CYP2C8 (Homo sapiens, UniProt P10632); assay: Inhibition of CYP2C8; assay type: biochemical; conditions: PI-103 1, 10 and 100 μM
Sequence of CYP2C8 (P10632 whole entry): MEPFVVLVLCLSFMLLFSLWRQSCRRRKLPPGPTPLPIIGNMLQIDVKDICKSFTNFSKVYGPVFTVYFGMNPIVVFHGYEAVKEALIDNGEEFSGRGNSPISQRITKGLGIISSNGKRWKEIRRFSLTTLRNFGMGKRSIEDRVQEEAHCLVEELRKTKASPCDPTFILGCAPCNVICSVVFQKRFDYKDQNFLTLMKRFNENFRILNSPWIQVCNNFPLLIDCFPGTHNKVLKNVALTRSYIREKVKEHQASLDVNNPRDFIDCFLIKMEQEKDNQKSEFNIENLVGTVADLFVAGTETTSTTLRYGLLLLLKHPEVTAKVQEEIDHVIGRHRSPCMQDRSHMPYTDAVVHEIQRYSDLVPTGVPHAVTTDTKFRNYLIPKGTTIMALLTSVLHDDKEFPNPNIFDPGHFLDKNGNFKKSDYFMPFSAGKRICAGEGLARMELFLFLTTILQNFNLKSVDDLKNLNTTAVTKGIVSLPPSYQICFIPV
In short: as §2

CYP2C9 = CYP2C9 (Homo sapiens, UniProt P11712); assay: Inhibition of CYP2C9; assay type: biochemical
Sequence of CYP2C9 (P11712 whole entry): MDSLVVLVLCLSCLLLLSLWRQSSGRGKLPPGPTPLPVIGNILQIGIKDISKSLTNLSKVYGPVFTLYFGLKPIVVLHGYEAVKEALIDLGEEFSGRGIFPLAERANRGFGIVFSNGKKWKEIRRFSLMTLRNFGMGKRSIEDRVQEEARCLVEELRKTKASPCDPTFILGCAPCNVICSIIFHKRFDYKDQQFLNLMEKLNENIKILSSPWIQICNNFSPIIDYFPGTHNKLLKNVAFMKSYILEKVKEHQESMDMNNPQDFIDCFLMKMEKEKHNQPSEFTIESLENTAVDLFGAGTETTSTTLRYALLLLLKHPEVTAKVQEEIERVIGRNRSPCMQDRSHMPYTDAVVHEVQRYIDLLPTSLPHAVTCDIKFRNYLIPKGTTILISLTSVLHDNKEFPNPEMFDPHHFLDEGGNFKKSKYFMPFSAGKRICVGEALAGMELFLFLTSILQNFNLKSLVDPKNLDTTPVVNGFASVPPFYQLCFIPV
In short: as §2

CYP2C19 = CYP2C19 (Homo sapiens, UniProt P33261); assay: Inhibition of CYP2C19; assay type: biochemical
Sequence of CYP2C19 (P33261 whole entry): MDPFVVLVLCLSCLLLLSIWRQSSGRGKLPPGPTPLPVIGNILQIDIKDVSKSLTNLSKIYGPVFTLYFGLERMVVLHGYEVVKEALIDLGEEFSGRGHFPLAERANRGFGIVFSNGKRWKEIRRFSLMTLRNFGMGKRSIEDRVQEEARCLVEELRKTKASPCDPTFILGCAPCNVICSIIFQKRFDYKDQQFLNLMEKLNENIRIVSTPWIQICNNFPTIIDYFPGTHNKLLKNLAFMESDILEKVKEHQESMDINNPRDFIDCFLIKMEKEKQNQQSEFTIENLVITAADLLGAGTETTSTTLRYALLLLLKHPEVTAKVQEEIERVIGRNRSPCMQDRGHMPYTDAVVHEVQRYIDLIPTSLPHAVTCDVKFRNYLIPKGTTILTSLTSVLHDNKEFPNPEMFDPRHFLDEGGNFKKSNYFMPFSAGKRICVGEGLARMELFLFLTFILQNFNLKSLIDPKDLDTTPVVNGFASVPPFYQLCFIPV
In short: as §2

UGT1A3 = target: T2, UGT1A3 (Homo sapiens, UniProt P35503); assay: Inhibition of UGT1A3; assay type: biochemical
T2 sequence (P35503 29-534): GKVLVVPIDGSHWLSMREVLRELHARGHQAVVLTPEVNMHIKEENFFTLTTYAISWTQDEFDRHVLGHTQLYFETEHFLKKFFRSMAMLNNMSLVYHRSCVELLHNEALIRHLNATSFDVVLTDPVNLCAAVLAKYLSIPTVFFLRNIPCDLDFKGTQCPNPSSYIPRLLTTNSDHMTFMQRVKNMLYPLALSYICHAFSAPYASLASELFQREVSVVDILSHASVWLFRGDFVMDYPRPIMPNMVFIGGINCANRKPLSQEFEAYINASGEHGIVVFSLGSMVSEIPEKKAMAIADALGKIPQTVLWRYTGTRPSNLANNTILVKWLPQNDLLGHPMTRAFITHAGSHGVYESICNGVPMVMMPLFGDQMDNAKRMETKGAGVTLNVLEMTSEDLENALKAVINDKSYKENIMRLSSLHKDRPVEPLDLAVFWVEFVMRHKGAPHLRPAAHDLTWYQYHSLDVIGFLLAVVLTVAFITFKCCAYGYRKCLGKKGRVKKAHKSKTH
In short: (§3)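 Recombinant human UGTs screened with probe substrates: β-estradiol for UGT1A1, propofol for 1A9, and 4-methylumbelliferone for 1A3, 1A6, 1A7, 1A8, 1A10, 2B4, 2B7, 2B10, 2B15 and 2B17. Incubated at 37 °C without (control) or with test compound at 1, 10 or 100 μM. Glucuronide formation measured relative to control; triplicate.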

UGT1A7 = target: T3, UGT1A7 (Homo sapiens, UniProt Q9HAW7); assay: Inhibition of UGT1A7; assay type: biochemical
T3 sequence (Q9HAW7 26-530): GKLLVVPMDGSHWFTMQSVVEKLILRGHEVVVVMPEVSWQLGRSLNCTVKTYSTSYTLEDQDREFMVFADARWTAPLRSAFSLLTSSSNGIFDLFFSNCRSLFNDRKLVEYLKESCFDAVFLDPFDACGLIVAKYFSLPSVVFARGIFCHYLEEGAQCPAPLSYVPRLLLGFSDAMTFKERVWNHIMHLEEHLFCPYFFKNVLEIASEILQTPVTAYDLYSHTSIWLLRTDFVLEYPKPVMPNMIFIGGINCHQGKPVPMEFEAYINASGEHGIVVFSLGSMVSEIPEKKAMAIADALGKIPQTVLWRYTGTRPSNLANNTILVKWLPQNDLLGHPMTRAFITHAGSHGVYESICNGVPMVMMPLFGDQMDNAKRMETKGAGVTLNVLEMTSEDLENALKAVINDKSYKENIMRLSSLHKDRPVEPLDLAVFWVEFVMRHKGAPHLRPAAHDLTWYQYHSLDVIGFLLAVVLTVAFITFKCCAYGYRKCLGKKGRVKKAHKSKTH
In short: as §3

[1] = system: normal hematopoietic progenitors; conditions: cited from earlier work

Sequence of MRP4 (O15439 whole entry): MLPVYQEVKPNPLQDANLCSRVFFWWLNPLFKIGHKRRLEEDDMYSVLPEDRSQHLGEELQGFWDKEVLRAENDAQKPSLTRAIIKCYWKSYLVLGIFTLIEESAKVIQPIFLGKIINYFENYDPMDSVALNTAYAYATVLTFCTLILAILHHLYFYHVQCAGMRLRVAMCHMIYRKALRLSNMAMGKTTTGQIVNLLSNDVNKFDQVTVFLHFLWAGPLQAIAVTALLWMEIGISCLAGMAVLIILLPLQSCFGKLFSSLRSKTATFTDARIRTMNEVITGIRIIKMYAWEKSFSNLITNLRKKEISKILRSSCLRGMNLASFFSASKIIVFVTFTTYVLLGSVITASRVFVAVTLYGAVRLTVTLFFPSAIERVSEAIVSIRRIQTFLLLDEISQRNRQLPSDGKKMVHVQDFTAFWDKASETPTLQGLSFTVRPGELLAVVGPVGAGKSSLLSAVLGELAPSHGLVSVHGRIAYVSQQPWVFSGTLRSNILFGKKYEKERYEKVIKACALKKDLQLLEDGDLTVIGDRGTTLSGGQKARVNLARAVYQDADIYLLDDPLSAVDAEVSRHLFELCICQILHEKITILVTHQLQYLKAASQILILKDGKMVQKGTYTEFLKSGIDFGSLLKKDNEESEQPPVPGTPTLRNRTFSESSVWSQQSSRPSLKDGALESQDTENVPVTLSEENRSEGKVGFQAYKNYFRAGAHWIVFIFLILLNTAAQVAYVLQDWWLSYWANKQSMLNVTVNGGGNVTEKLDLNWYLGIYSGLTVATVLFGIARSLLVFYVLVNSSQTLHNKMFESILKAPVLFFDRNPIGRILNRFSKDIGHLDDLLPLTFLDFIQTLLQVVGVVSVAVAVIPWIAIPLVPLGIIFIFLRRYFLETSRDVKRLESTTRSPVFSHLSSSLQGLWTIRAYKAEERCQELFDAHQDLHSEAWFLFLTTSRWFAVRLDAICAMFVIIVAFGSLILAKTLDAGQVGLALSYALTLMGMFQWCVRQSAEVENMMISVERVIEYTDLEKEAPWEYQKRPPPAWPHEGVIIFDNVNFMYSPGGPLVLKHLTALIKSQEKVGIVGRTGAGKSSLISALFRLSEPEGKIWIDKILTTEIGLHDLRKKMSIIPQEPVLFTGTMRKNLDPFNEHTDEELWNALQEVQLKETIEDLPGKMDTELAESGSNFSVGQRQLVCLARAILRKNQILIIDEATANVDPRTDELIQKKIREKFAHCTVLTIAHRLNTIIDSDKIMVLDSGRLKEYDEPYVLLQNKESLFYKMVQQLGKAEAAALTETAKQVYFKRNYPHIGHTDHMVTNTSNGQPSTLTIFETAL

Oc1cccc(-c2nc(N3CCOCC3)c3oc4ncccc4c3n2)c1 [PI-103]
decrease in fmet value of PI-103 (MRP4): 33.8% | IC50 (CYP1A1): 16800 ± 1760 nM | residual activity (CYP1A1; CYP1A1, 100 μM PI-103): 21.39 % of the negative control | IC50 (CYP1A2): 370 ± 40 nM | Ki (CYP1A2): 380 ± 30 nM | residual activity (CYP1A2; CYP1A2, 100 μM PI-103): 8.63 % of the negative control | Type of inhibition (CYP1A2; CYP1A2, phenacetin): Noncompetitive | inhibitory effect (CYP2A6): negligible or weak | inhibitory effect (CYP2C8): negligible or weak | IC50 (CYP2C9): 1160 ± 150 nM | Ki (CYP2C9): 560 ± 120 nM | residual activity (CYP2C9; CYP2C9, 100 μM PI-103): 14.22 % of the negative control | Type of inhibition (CYP2C9; CYP2C9, tolbutamide): Mixed-type | α (CYP2C9; CYP2C9, tolbutamide, mixed-type model (selected)): 2.45 ± 0.94 | IC50 (CYP2C19): 590 ± 60 nM | Ki (CYP2C19): 530 ± 30 nM | residual activity (CYP2C19; CYP2C19, 100 μM PI-103): 14.67 % of the negative control | Type of inhibition (CYP2C19; CYP2C19, mephenytoin): Noncompetitive | IC50 (UGT1A3): 6890 ± 730 nM | Ki (UGT1A3): 2580 ± 840 nM | Type of inhibition (UGT1A3; UGT1A3, 4-MU): Mixed-type | α (UGT1A3; UGT1A3, 4-MU, mixed-type model (selected)): 2.97 ± 1.61 | IC50 (UGT1A7): 6250 ± 840 nM | Ki (UGT1A7): 5640 ± 600 nM | Type of inhibition (UGT1A7; UGT1A7, 4-MU): Noncompetitive | impact on normal hematopoietic progenitors [1]: little impact
